MEKK3 PB1 HTS – MEKK3-MEK5 PB1 interaction, increase or decrease | Q99759 | bead-based flow cytometry, Alexa488-MEK5 binding to MEKK3; actives lie on both sides; 0 = blocked by unlabeled MEK5, 100 = vehicle | binding response (% of control), % at 10 µM | 1.4% of 290,000 active | AID 1529;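 active means binding response more than 3 SD above or below the average of its plate-row segment, actives on both sides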;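 further: Alexa488 bead fluorescence after subtracting the streptavidin-only scavenger bead signal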
MEKK2 WT-MEK5 – raises or lowers MEK5 binding to wildtype human MEKK2 PB1 domain. Q9Y2U5. bead flow cytometry, Alexa488-MEK5 binding to MEKK2 WT; actives lie on both sides. 1.1% of 290,000 active. AID 1531. binding response (% of control), % at 10 µM; in the data active means binding response below about 67% or above about 130%
MEKK2mut PB1 HTS – signal of MEK5 binding to mutant human MEKK2 PB1 domain. bead flow cytometry, Alexa488-MEK5 binding to MEKK2 mutant. percent response, % at 10 µM. 0.35% of 290,000 active; in the data active means percent response above about 24%, passing the limit was not always enough
DSG3 Ab inh – blocks pemphigus antibody binding to human desmoglein-3; DSG3-coupled beads, scFv-anti-DSG3-GFP binding, flow cytometry; stronger effect = lower value; binding (percent of control), % at 10 µM; 0.48% of 310,000 active; AID 588358;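 active means binding more than 3 SD below its plate's average and above zero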;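 further: hits lower antibody fragment binding to DSG3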
UBC13 polyUb – blocks human UBC13 polyubiquitin chain formation; P61088; TR-FRET; inhibition, % at 20 µM; 0.47% of 330,000 active; AID 485273; in the data active means inhibition above about 45%, passing the limit was not always enough
Target sequence (P61088 whole entry, looked up): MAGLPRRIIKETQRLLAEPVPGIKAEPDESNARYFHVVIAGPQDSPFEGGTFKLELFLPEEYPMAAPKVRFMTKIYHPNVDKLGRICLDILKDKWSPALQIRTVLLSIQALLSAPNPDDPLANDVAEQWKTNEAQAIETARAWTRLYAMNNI
Apaf-1 inh – human Apaf-1 inhibition. reconstituted apoptosome caspase-3 activity, DEVD-Rh110 fluorescence. O14727. inhibition, % at 20 µM. 0.71% of 330,000 active; active means inhibition of at least 40% at 20 µM;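 further: plate controls were DMSO wells for no effect and DEVD-CHO caspase inhibitor wells for full effect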
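detection = Rh110 fluorescence intensity | test system = biochemical Apaf-1 apoptosome reconstitution | also added = cytochrome c and DEVD-Rh110 substrate | schedule = 30 min plus 50 min, RT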
Apaf-1 inh conf – confirmation of Apaf-1 inhibitors; inhibition, % at 20 µM; reconstituted apoptosome, caspase-3 DEVD-Rh110 fluorescence; shares compounds with Apaf-1 inh; 25% of 1,800 active;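 active means mean inhibition of at least 40% at 20 µM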;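 further: plate controls were DMSO wells for no effect and DEVD-CHO caspase inhibitor control wells for full effect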
Rh110 interf inh – counter-screen for Apaf-1 inhibitors: fluorescence interference. activation (fluorescence interference), % at 20 µM. Rh110 fluorescence interference, quenched caspase reaction. shares compounds with Apaf-1 inh. 1,800 tested, under 10 active;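 active means signal rise of 40% or more at 20 µM, treated as a fluorescence artifact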
Fluor interf inh – shows fluorescence interference in the Apaf-1 inhibitor assay format; fluorescence interference counterscreen, Apaf-1 assay format; shares compounds with Apaf-1 inh; 460 tested, under 10 active; AID 588538; IC50, µM; call rule not given here
Numbers without * were called inactive; . = not tested or not shown; ! = not active in a repeat. Sampled rows, rich in hits. Any-hit rate of the full collection: about 3.2%.

SMILES	MEKK3 PB1 HTS	MEKK2 WT-MEK5	MEKK2mut PB1 HTS	DSG3 Ab inh	UBC13 polyUb	Apaf-1 inh	Apaf-1 inh conf	Rh110 interf inh	others
Oc1cccc2c(NC(=S)Nc3ccc(OC(F)F)cc3)cccc12	103	103	0	96	-8	65*	18	10
CCCC(C)c1oc(=O)cc(O)c1C (stereo unspecified)	.	.	.	100	.	5	.	.
CSCCC(NC(=O)c1ccccc1Br)C(=O)NCC(C)(C)N1CCOCC1 (stereo unspecified)	.	.	.	102	-7	10	.	.
C[C@@H]1CN([C@@H](C)CO)C(=O)CCCn2nncc2CO[C@H]1CN(C)Cc1ccc(Cl)c(Cl)c1	.	.	.	100	.	.	.	.
Cc1ccc(/C=N/NC(=O)C(C)NC(=O)c2ccccc2)cc1 (stereo unspecified)	91	89	-9	98	2	41*	8	-6
CCN(CC)C(=O)C1=C(C)N(Cc2ccc(OC)cc2)C(=O)C(CC(=O)NC2CCCC2)C1 (stereo unspecified)	.	.	.	102	.	.	.	.
CCC(=O)NC1=C(Cl)C(=O)C(NC(=O)CC)=C(Cl)C1=O	94	100	-1	99	-41	71*	11	1
CCOC(=O)c1c(NC(=O)COC(=O)CCNS(=O)(=O)c2ccccc2)sc(C(=O)NC)c1C	.	.	.	106	.	.	.	.
CCN1CCN(CCc2nc3cc(NC(=O)COc4ccccc4)ccc3n2C)CC1	105	114	10	84	8	51*	26	4
Cc1c(CCOC(=O)c2ccc(Cl)cc2Cl)sc[n+]1CC(=O)c1ccccc1	.	.	.	101	38	56*	8	10
Cc1ccc(-n2nc3ccc(N)cc3n2)c(C)c1	104	103	1	122	-1	68*	32	14
O=C(O)c1cccc(NC(=S)NC(NC(=O)c2ccccc2[N+](=O)[O-])C(Cl)(Cl)Cl)c1 (stereo unspecified)	103	101	2	108	2	-4	.	.
CN1CCN(CCc2nc3cc(NC(=O)COc4ccccc4)ccc3n2C)CC1	.	.	.	107	9	57*	21	3
O=C(Cc1c(Cl)cccc1Cl)OCC(=O)c1ccc[nH]1	.	.	.	105	.	.	.	.
CCOC(=O)N1CCN(C2=C(NS(=O)(=O)c3ccc(NC(C)=O)cc3)C(=O)c3ccccc3C2=O)CC1	96	101	1	101	-86	83*	25	11
Cn1c(Cc2ccccc2)n[nH]c1=S	100	100	-1	95	9	42*	2	2
O=C(Cc1cc(=O)[nH][nH]1)N/N=C/C(Cl)=C/c1ccccc1	101	99	2	103	10	49*!	20	3
O=C1C(C2=C(O)c3ccccc3C2=O)=Nc2ccccc21	99	97	2	.	-94	66*	99*	12	Fluor interf inh=>100
O=C1/C(=C/c2ccccc2Cl)SC(=S)N1CCCC(=O)N(CCO)c1ccccc1	108	108	6	99	6	20	.	.
O=C(Cc1cc(=O)[nH][nH]1)N/N=C/c1cccc(Cl)c1Cl	100	89	-8	107	-5	48*!	11	3
COc1ccc(NS(=O)(=O)c2cc(NC(=O)C(CC(C)C)NC(N)=O)ccc2N2CCOCC2)cc1 (stereo unspecified)	.	.	.	124	.	.	.	.
Cc1cc(=O)nc2c3ccccc3n(C(C)C(=O)NCCN3CCOCC3)n12 (stereo unspecified)	102	101	1	84	9	-6	.	.
O=C(NCC1CCCO1)c1cn(Cc2ccccc2Cl)nc1-c1ccccc1 (stereo unspecified)	.	.	.	106	1	6	.	.
C[C@H]1CN[C@H](CCO)/C1=C\c1ccccc1	.	.	.	108	.	.	.	.
O=C1CCNc2cc3ccccc3cc21	98	94	0	.	-40	62*	20	11
SMILES	MEKK3 PB1 HTS	MEKK2 WT-MEK5	MEKK2mut PB1 HTS	DSG3 Ab inh	UBC13 polyUb	Apaf-1 inh	Apaf-1 inh conf	Rh110 interf inh	others
Fc1ccccc1NC(=S)Nc1cccc2cnccc12	94	94	-2	102	-37	97*	12	-4
CCOC(=O)c1c2c(n(C)c1C)C(=O)C(=O)c1ccc(Br)cc1-2	92	99	3	102	-61	96*	72*	6	Fluor interf inh=>100
C[C@H](CO)N1C[C@H](C)[C@@H](CN(C)S(=O)(=O)c2cn(C)cn2)Oc2ccc(NC(=O)Cc3ccccc3)cc2C1=O	.	.	.	105	3	0	.	.
CCN(CC)CCCC(C)Nc1c2ccc(Cl)cc2nc2ccc(OC)cc12 (stereo unspecified)	97	137	19	.	.	.	.	.
Cc1cccc(N2CCN(C(=O)c3ccc4nc(-c5ccco5)c(-c5ccco5)nc4c3)CC2C)c1 (stereo unspecified)	103	92	-2	.	-32	60*	22	-1
COc1ccc(/C=N/NC(=O)c2ccc(Cn3cc([N+](=O)[O-])cn3)o2)c(OC)c1C	.	.	.	96	17	3	.	.
CC(C)CCNC(=O)C(c1ccco1)N(Cc1ccccc1)C(=O)c1snc(C(N)=O)c1N (stereo unspecified)	99	104	1	107	32	2	.	.
Cc1ccc2c(c1)c1c(n2CC(O)CN2CCC(C)CC2)CCCC1 (stereo unspecified)	102	125	21	107	14	-22	.	.
Cn1c(SCC(=O)n2c3c(c4ccccc42)CCCC3)nnc1-c1ccccc1	99	96	-1	108	-11	43*	35	-10
O=C(NCc1ccccc1)c1ccc2nc(-c3ccco3)c(-c3ccco3)nc2c1	103	97	0	84	-24	65*	28	6
Cc1c(Cl)cnc(NC(=O)COC(=O)c2ccc([N+](=O)[O-])s2)c1Cl	108	118	14	98	-20	40*	33	0
CC(=O)c1cn(N2CCCCC2)c(=O)[nH]c1=O	97	99	0	113	-9	3	.	.
O=C(COC(=O)Cc1ccc(Cl)c(Cl)c1)NCCc1ccccc1	.	.	.	96	.	.	.	.
COc1ccc(CN2C(=O)Cc3c2nc(N)c2c(N)nc(N4CCOCC4)c(C#N)c32)cc1	96	94	2	100	-6	86*	25	22
COc1ccc(OCC(=O)Nc2ccc3c(c2)nc(CCN2CCCCC2)n3C)cc1	103	105	3	100	10	15	.	.
Cc1c(/C=N/Nc2nc3ccccc3[nH]2)c2ccccc2n1C	98	168*	30	99	-9	43*	8	18
